≈ marks a conversion by molar mass, not a printed value.

Format in all cases: functional
Test [1] concerns Streptococcus pyogenes. The test is described as follows: Antibacterial activity was determined against gram positive organism, Streptococcus pyogenes C203. To be noted: Streptococcus pyogenes; read-out: MIC. The gist of the method: (§1)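 MIC (µg/mL) by standard microtitration against a panel of 10 Gram-positive and Gram-negative organisms; values averaged from multiple experiments.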

The test system of test [2] is Streptococcus pyogenes. Kind of test: The in vivo potency was determined in female charles river CD-1 mice infected with Streptococcus pyogenes after peroral administration. The conditions noted are these: Streptococcus pyogenes, po; read-out: PD50. The method, boiled down:
(§2)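 Acute lethal systemic infection in female CD-1 mice, 16 mice per route; single dose given orally by gavage at the time of challenge; median protective dose (PD50, mg/kg) determined.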

Test [3] in a line: (§3) MIC ratio measured as the mean MICs of gram-negative bacteria. The method, boiled down: (§4)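 Geometric mean of the microtitration MICs (µg/mL) over the Gram-negative organisms, and separately over the Gram-positive organisms, of the 10-strain panel; individual MICs averaged from multiple experiments.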
Test [4] deals with Escherichia coli. Kind of test: The in vivo potency was determined in female charles river CD-1 mice infected with Escherichia coli after sc administration. To be noted: Escherichia coli, sc; read-out: PD50. The method, boiled down: (§5)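 Acute lethal systemic infection in female CD-1 mice, 16 mice per route; single subcutaneous dose given at the time of challenge; median protective dose (PD50, mg/kg) determined.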

The next test has as its system Enterobacter cloacae. The test is described as follows: Antibacterial activity was determined against gram negative organism, Enterobacter cloacae MA2646. The conditions noted are these: Enterobacter cloacae; read-out: MIC.
In test [5] the test system is Streptococcus pyogenes. The test is described as follows: The in vivo potency was determined in female charles river CD-1 mice infected with Streptococcus pyogenes after sc administration. To be noted: Streptococcus pyogenes, sc; read-out: PD50. The method, boiled down: as §5
In another test the test system is Enterococcus faecalis. Kind of test: Antibacterial activity was determined against gram positive organism, Streptococcus faecalis MGH-2. To be noted: Enterococcus faecalis; read-out: MIC. The method, boiled down:
as §1

The subject of test [6] is Bacteria. The test is described as follows: Antibacterial activity was determined against gram negative organism, Providencia rettgeri. M1771. To be noted: Bacteria; read-out: MIC. The gist of the method: as §1
Test [7] concerns Streptococcus pneumoniae. Kind of test: (§6) Antibacterial activity was determined against gram positive organism, Streptococcus pneumoniae SV-1. The conditions noted are these: Streptococcus pneumoniae; read-out: MIC. The method, boiled down: as §1
Test [8] concerns Staphylococcus aureus. Kind of test: (§7) Antibacterial activity was determined against gram positive organism, Staphylococcus aureus H228. The conditions noted are these: Staphylococcus aureus; read-out: MIC. The method, boiled down:
as §1

A short description of test [9]: (§8) MIC ratio measured as the mean MICs of gram-positive bacteria. The gist of the method: as §4
Test [10] has as its system Escherichia coli. The test is described as follows: Antibacterial activity was determined against gram negative organism, Escherichia coli vogel. The conditions noted are these: Escherichia coli; read-out: MIC. The gist of the method:
as §1

The next test deals with Klebsiella pneumoniae. The test is described as follows: Antibacterial activity was determined against gram negative organism, Klebsiella pneumoniae MGH-2. To be noted: Klebsiella pneumoniae; read-out: MIC. The gist of the method:
as §1

The subject of a further test is Pseudomonas aeruginosa. The test is described as follows: Antibacterial activity was determined against gram negative organism, Pseudomonas aeruginosa UI-18. To be noted: Pseudomonas aeruginosa; read-out: MIC. The method, boiled down:
as §1

The subject of test [11] is Escherichia coli. The test is described as follows: The in vivo potency was determined in female charles river CD-1 mice infected with Escherichia coli after peroral administration. To be noted: Escherichia coli, po; read-out: PD50. The method, boiled down: as §2
The subject of test [12] is Staphylococcus aureus. The test is described as follows: (§9) Antibacterial activity was determined against gram positive organism, Staphylococcus aureus UC76. The gist of the method: as §1
The subject of test [13] is Bacteria. Described as §3. The method, boiled down: as §4
For test [14], the system named is Bacteria. Described as §8. The method, boiled down: as §4
The test system of test [15] is Streptococcus pneumoniae. Kind of test: The in vivo potency was determined in female charles river CD-1 mice infected with Streptococcus pneumoniae after peroral administration. To be noted: Streptococcus pneumoniae, po; read-out: PD50. The method, boiled down: as §2
The target of test [16] is DNA gyrase (Escherichia coli) (UniProt P0AES6+P0AES4). The test is described as follows: Minimum inhibitory concentration against Escherichia coli DNA-gyrase in supercoiling assay.
In test [17] the test system is Streptococcus pneumoniae. The test is described as follows: The in vivo potency was determined in female charles river CD-1 mice infected with Streptococcus pneumoniae after sc administration. The conditions noted are these: Streptococcus pneumoniae, sc; read-out: PD50. The gist of the method:
as §5

In test [18] the test system is Staphylococcus aureus. The test is described as §9. The method, boiled down:
(§10)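 Broth microtitration MIC against a panel of 10 Gram-positive and Gram-negative organisms; MIC in µg/mL, averaged over multiple experiments.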
This is another data set of the same source.

The test system of test [19] is Staphylococcus aureus. The test is described as §7. The method, boiled down:
as §10

Test [20] has as its system Streptococcus pneumoniae. The description is as §6. The method, boiled down: as §10
[21] abbreviates: Staphylococcus aureus, read-out: MIC.

As for `CC1CN(c2c(F)c(N)c3c(=O)c(C(=O)O)cn(C4CC4)c3c2Cl)CC(C)N1` (stereo not given), the MIC with Streptococcus pyogenes [1] came to 0.2 µg/mL (≈ 0.489 µM); with Enterobacter cloacae, 0.1 µg/mL (≈ 0.245 µM); in the test with Enterococcus faecalis it was 0.4 µg/mL (≈ 0.978 µM); with Bacteria [6], 0.4 µg/mL (≈ 0.978 µM); with Streptococcus pneumoniae [7], 0.1 µg/mL (≈ 0.245 µM); in the test with Staphylococcus aureus [8], 0.1 µg/mL (≈ 0.245 µM). The MIC with Escherichia coli [10] was determined as 0.05 µg/mL (≈ 0.122 µM); with Klebsiella pneumoniae, 0.2 µg/mL (≈ 0.489 µM); in the test on Pseudomonas aeruginosa, 1.6 µg/mL (≈ 3.91 µM); in the test on Staphylococcus aureus [12] (setting [21]), 0.025 µg/mL (≈ 0.0611 µM). Moreover, the ED50 with Streptococcus pyogenes [2] was found to be 10 mg/kg; in the test on Escherichia coli [4] it was 1 mg/kg; with Streptococcus pyogenes [5] it was 8 mg/kg; with Escherichia coli [11] it was 2 mg/kg. Also, the figures for the Ratio in test [3] and in test [9] were 0.23 and 0.11, respectively.
In the case of `NC1CCN(c2c(F)cc3c(=O)c(C(=O)O)cn(C4CC4)c3c2F)C1` (stereo not given), the MIC worked out at 0.05 µg/mL (≈ 0.143 µM) with Streptococcus pyogenes [1]; 0.013 µg/mL (≈ 0.0372 µM) with Enterobacter cloacae; 0.1 µg/mL (≈ 0.286 µM) with Enterococcus faecalis; 0.1 µg/mL (≈ 0.286 µM) in [16]; 0.05 µg/mL (≈ 0.143 µM) with Bacteria [6]; 0.05 µg/mL (≈ 0.143 µM) in the test with Streptococcus pneumoniae [7]. Further, the MIC in the test with Staphylococcus aureus [8] amounted to 0.05 µg/mL (≈ 0.143 µM); in the test on Escherichia coli [10] it was 0.013 µg/mL (≈ 0.0372 µM); in the test on Klebsiella pneumoniae it was 0.025 µg/mL (≈ 0.0716 µM); in the test on Pseudomonas aeruginosa, 0.1 µg/mL (≈ 0.286 µM); with Staphylococcus aureus [12] (setting [21]) it was 0.013 µg/mL (≈ 0.0372 µM). The ED50 was found to be 15 mg/kg in the test with Streptococcus pyogenes [2]; 0.2 mg/kg with Escherichia coli [4]; 6 mg/kg in the test on Streptococcus pyogenes [5]; 8 mg/kg in the test with Streptococcus pneumoniae [15]; 0.9 mg/kg in the test on Escherichia coli [11]; 2 mg/kg in the test with Streptococcus pneumoniae [17]. Besides, the Geometric mean MIC over Gram-negative bacteria (µg/mL) in the test on Bacteria [13] was 0.029. In addition, the “Geometric mean MIC over Gram-positive bacteria (µg/mL)” value in the test with Bacteria [14] is reported as 0.044.
On to `C[C@@H]1CN(c2c(F)c(N)c3c(=O)c(C(=O)O)cn(C4CC4)c3c2F)C[C@H](C)N1` [SPARFLOXACIN], for which the MIC with Streptococcus pyogenes [1] came out at 0.1 µg/mL (≈ 0.255 µM); in the test with Enterobacter cloacae, 0.025 µg/mL (≈ 0.0637 µM); with Enterococcus faecalis, 0.1 µg/mL (≈ 0.255 µM); in test [16], 2.5 µg/mL (≈ 6.37 µM); in the test on Bacteria [6], 0.2 µg/mL (≈ 0.51 µM); in the test on Streptococcus pneumoniae [7], 0.05 µg/mL (≈ 0.127 µM). Besides, the MIC amounted to 0.05 µg/mL (≈ 0.127 µM) in the test with Staphylococcus aureus [8]; 0.025 µg/mL (≈ 0.0637 µM) in the test with Escherichia coli [10]; 0.05 µg/mL (≈ 0.127 µM) with Klebsiella pneumoniae; 0.8 µg/mL (≈ 2.04 µM) in the test on Pseudomonas aeruginosa; 0.013 µg/mL (≈ 0.0331 µM) with Staphylococcus aureus [12] (setting [21]). In addition, the ED50 worked out at 14 mg/kg in the test with Streptococcus pyogenes [2]; 0.4 mg/kg in the test on Escherichia coli [4]; 13 mg/kg in the test on Streptococcus pyogenes [5]; 17 mg/kg in the test with Streptococcus pneumoniae [15]; 1 mg/kg in the test with Escherichia coli [11]; 17 mg/kg in the test with Streptococcus pneumoniae [17]. Besides, in the test on Bacteria [13], the Geometric mean MIC over Gram-negative bacteria (µg/mL) came out at 0.087. For the same compound, the “Geometric mean MIC over Gram-positive bacteria (µg/mL)” value in the test on Bacteria [14] stood at 0.05.
Consider `Nc1c(F)c(N2CCC(N)C2)c(Cl)c2c1c(=O)c(C(=O)O)cn2C1CC1` (stereo not given), for which the MIC was 0.1 µg/mL (≈ 0.263 µM) with Streptococcus pyogenes [1]; 0.025 µg/mL (≈ 0.0657 µM) with Enterobacter cloacae; 0.1 µg/mL (≈ 0.263 µM) in the test with Enterococcus faecalis; 0.1 µg/mL (≈ 0.263 µM) with Bacteria [6]; 0.1 µg/mL (≈ 0.263 µM) in the test on Streptococcus pneumoniae [7]; 0.1 µg/mL (≈ 0.263 µM) with Staphylococcus aureus [8]. Moreover, the MIC in the test on Escherichia coli [10] stood at 0.025 µg/mL (≈ 0.0657 µM); in the test on Klebsiella pneumoniae, 0.05 µg/mL (≈ 0.131 µM); in the test with Pseudomonas aeruginosa, 0.8 µg/mL (≈ 2.1 µM); against Staphylococcus aureus [12] it was 0.025 µg/mL (≈ 0.0657 µM). Besides, the Ratio in test [3] and in test [9] was 0.076 throughout. The figures for the ED50 with Escherichia coli [4] and in the test on Escherichia coli [11] were 1 mg/kg and 6 mg/kg, respectively.
Turning to `CCn1cc(C(=O)O)c(=O)c2cc(F)c(N3CCNCC3)cc21` [NORFLOXACIN], the MIC in the test with Streptococcus pyogenes [1] turned out to be 0.8 µg/mL (≈ 2.51 µM); in the test on Enterobacter cloacae, 0.1 µg/mL (≈ 0.313 µM); in the test on Staphylococcus aureus [18], 0.05 µg/mL (≈ 0.157 µM); in the test with Staphylococcus aureus [19], 0.8 µg/mL (≈ 2.51 µM); with Enterococcus faecalis, 1.6 µg/mL (≈ 5.01 µM); in the test with Bacteria [6], 0.025 µg/mL (≈ 0.0783 µM). Also, the MIC in the test on Streptococcus pneumoniae [20] was 1.6 µg/mL (≈ 5.01 µM); with Escherichia coli [10] it was 0.025 µg/mL (≈ 0.0783 µM); in the test on Klebsiella pneumoniae it was 0.05 µg/mL (≈ 0.157 µM); in the test with Pseudomonas aeruginosa, 0.2 µg/mL (≈ 0.626 µM). In addition, the Ratio amounted to 0.057 in test [3] and 0.61 in test [9].

These data come from ChEMBL document CHEMBL1125826, “Synthesis and biological activity of 5-amino- and 5-hydroxyquinolones, and the overwhelming influence of the remote N1-substituent in determining the structure-activity relationship” (1991).
